# Measurements: ChEMBL document CHEMBL3612066, “Design, Synthesis, and Biological Evaluation of Pyrazolo[1,5-a]pyridine-3-carboxamides as Novel Antitubercular Agents” (ACS Med Chem Lett, 2015)
# Tests used:
# [1] = test system: Mycobacterium tuberculosis; assay: Antitubercular activity against Mycobacterium tuberculosis H37Rv after 7 days by microplate alamar blue assay; type: functional; settings: 168 h
# In short: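 MIC against Mtb H37Rv by microplate alamar blue assay (MABA); MIC values interpolated by curve fitting.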
# [2] = test system: Mycobacterium tuberculosis; assay: Antitubercular activity against Mycobacterium tuberculosis H37Ra after 7 days by microplate alamar blue assay; type: functional; settings: 168 h
# [3] = test system: Vero; assay: Cytotoxicity against African green monkey Vero cells after 72 hrs by CCK8 assay; type: cell-based; settings: Chlorocebus sabaeus
# In short: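 VERO African green monkey kidney cells; growth inhibition read by CCK-8 assay and reported as IC50. Values are means of two or more independent experiments, with variation <20%.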
# [4] = test system: Mycobacterium tuberculosis; assay: Antitubercular activity against fluorescent reporter strain of Mycobacterium tuberculosis H37Rv after 5 days by fluorescence assay; type: functional, organism-based; settings: 120 h
# In short: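 A fluorescent reporter strain of Mtb H37Rv was grown in liquid medium under aerobic conditions, and growth was read by fluorescence. MIC, IC50 and IC90 were determined.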
# [5] = test system: Mycobacterium tuberculosis; assay: Antitubercular activity against autoluminescent Mycobacterium tuberculosis H37Ra infected in po dosed noninvasive BALB/c mouse assessed as bioluminescence intensity by measuring relative light unit administered qd for 6 days; type: functional, organism-based
# In short: (§1)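 Mice were infected intravenously with log-phase, marker-free autoluminescent Mtb H37Ra at 2 × 10^6 CFU per mouse. They were then dosed by oral gavage once daily for 6 consecutive days at 4, 20 or 100 mg/kg/day, with CMC-Na as vehicle. Bioluminescence (RLU) was read in the same live, anesthetized mice every other day and expressed as the RLUdayn/RLUday0 ratio. Mortality was monitored during treatment.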
# [6] = test system: Mycobacterium tuberculosis; assay: Antitubercular activity against autoluminescent Mycobacterium tuberculosis H37Ra infected in noninvasive BALB/c mouse assessed as bioluminescence intensity by measuring relative light unit at 4 mg/kg, po qd for 6 days; type: functional; in short: as §1
# [7] = test system: Mycobacterium tuberculosis; assay: Antitubercular activity against autoluminescent Mycobacterium tuberculosis H37Ra infected in noninvasive BALB/c mouse assessed as bioluminescence intensity by measuring relative light unit at 20 mg/kg, po qd for 6 days; type: functional; in short: as §1
# [8] = test system: Mycobacterium tuberculosis; assay: Antitubercular activity against autoluminescent Mycobacterium tuberculosis H37Ra infected in noninvasive BALB/c mouse assessed as bioluminescence intensity by measuring relative light unit at 100 mg/kg, po qd for 6 days; type: functional; in short: as §1
# [9] = test system: Mycobacterium tuberculosis; assay: Antitubercular activity against autoluminescent Mycobacterium tuberculosis H37Ra infected in noninvasive BALB/c mouse assessed as bactericidal activity by measuring reduction in relative light unit at 100 mg/kg, po qd for 2 days relative to control; type: functional; in short: as §1
# [10] = test system: Mycobacterium tuberculosis; assay: Antitubercular activity against autoluminescent Mycobacterium tuberculosis H37Ra infected in noninvasive BALB/c mouse assessed as bactericidal activity by measuring reduction in relative light unit at 100 mg/kg, po qd for 4 days relative to control; type: functional
# [11] = test system: Mycobacterium tuberculosis; assay: Antitubercular activity against autoluminescent Mycobacterium tuberculosis H37Ra infected in noninvasive BALB/c mouse assessed as bactericidal activity by measuring reduction in relative light unit at 100 mg/kg, po qd for 6 days relative to control; type: functional; in short: as §1
# [12] = test system: Mus musculus; assay: Toxicity in autoluminescent Mycobacterium tuberculosis H37Ra infected noninvasive BALB/c mouse assessed as mortality at 4 to 100 mg/kg, po qd for 6 days; type: organism-based; settings: in vivo, 144 h; in short: as §1
SMILES,MIC [1] [µM],MIC [2] [µM],IC50 [3] [nM],other results
O=C(NCc1ccc(N2CCC(c3ccc(OC(F)(F)F)cc3)CC2)cc1)c1c(C2CC2)nn2ccc(Cl)cc12,0.0176,0.176,> 100000,
Cc1nn2ccc(-c3ccccc3)cc2c1C(=O)NCc1ccc(N2CCC(c3ccc(OC(F)(F)F)cc3)CC2)cc1,0.479,> 17.1,,
CCc1nc2ccc(Cl)cn2c1C(=O)NCc1ccc(N2CCC(c3ccc(OC(F)(F)F)cc3)CC2)cc1 [TELACEBEC],0.0108,0.0054,> 100000,
Cc1ccn2nc(C)c(C(=O)NCc3ccc(N4CCC(C(F)(F)F)CC4)cc3)c2c1,0.0139,0.0023,> 100000,
Cc1ccn2nc(C)c(C(=O)NCc3ccc(N4CCN(c5ccc(F)cc5)CC4)cc3)c2c1,0.0131,0.0066,> 100000,IC50 [4]: 2.5 nM; IC90 [4]: 6.5 nM; MIC [4]: 0.0063 µM
Cc1nn2ccc(C(F)(F)F)cc2c1C(=O)NCc1ccc(N2CCC(c3ccc(OC(F)(F)F)cc3)CC2)cc1,0.052,1.73,> 100000,
Cc1nn2c(C)cccc2c1C(=O)NCc1ccc(N2CCC(c3ccc(OC(F)(F)F)cc3)CC2)cc1,0.115,5.74,,
Cc1ccn2nc(C)c(C(=O)NCc3ccc(N(C)C)cc3)c2c1,0.0868,0.31,> 100000,
Cc1ccn2nc(C)c(C(=O)NCc3ccc(C(F)(F)F)cc3)c2c1,0.0691,0.288,> 100000,
CCc1nn2ccc(Cl)cc2c1C(=O)NCc1ccc(N2CCC(c3ccc(OC(F)(F)F)cc3)CC2)cc1,0.0108,0.0538,> 100000,IC50 [4]: 31.3 nM; IC90 [4]: 150 nM; MIC [4]: 0.129 µM
O=C(NCc1ccc(N2CCC(c3ccc(OC(F)(F)F)cc3)CC2)cc1)c1c(-c2ccccc2)nn2ccc(Cl)cc12,1.55,> 16.5,,
Cc1ccn2nc(C)c(C(=O)NCc3ccc(-c4ccc(OC(F)(F)F)cc4)cc3)c2c1,0.0137,0.0068,50700,
Cc1ccn2nc(C)c(C(=O)NCc3ccc(N4CCC(c5ccc(OC(F)(F)F)cc5)CC4)cc3)c2c1,0.0077,0.0057,> 100000,IC50 [4]: 5.1 nM; IC90 [4]: 12 nM; MIC [4]: 0.011 µM
COc1ccn2nc(C)c(C(=O)NCc3ccc(N4CCC(c5ccc(OC(F)(F)F)cc5)CC4)cc3)c2c1,0.0111,0.0056,> 100000,Activity [5]: Dose-dependent effect; RLU [6]: 0.4; RLU [7]: 0.19; RLU [8]: 0.15; RLU [9]: 3.6; RLU [10]: 5; RLU [11]: 6.5; Activity [12]: Non-toxic; IC50 [4]: 2.5 nM; IC90 [4]: 5.7 nM; MIC [4]: 0.0056 µM
O=C(NCc1ccc(N2CCC(c3ccc(OC(F)(F)F)cc3)CC2)cc1)c1cnn2ccc(Cl)cc12,0.359,18.9,,
Cc1ccc2c(C(=O)NCc3ccc(N4CCC(c5ccc(OC(F)(F)F)cc5)CC4)cc3)c(C)nn2c1,0.0134,0.574,> 100000,
NNC(=O)c1ccncc1 [ISONIAZID],2.99,0.729,,
Cc1nn2ccc(C(C)(C)C)cc2c1C(=O)NCc1ccc(N2CCC(c3ccc(OC(F)(F)F)cc3)CC2)cc1,> 1.77,> 17.7,,
CCc1ccn2nc(C)c(C(=O)NCc3ccc(N4CCC(c5ccc(OC(F)(F)F)cc5)CC4)cc3)c2c1,0.0112,0.0186,> 100000,
Cc1nn2cccc(C)c2c1C(=O)NCc1ccc(N2CCC(c3ccc(OC(F)(F)F)cc3)CC2)cc1,1.15,> 19.1,,
Cc1nn2ccc(Cl)cc2c1C(=O)NCc1ccc(N2CCC(c3ccc(OC(F)(F)F)cc3)CC2)cc1,0.0074,0.0184,> 100000,
Cc1nn2ccccc2c1C(=O)NCc1ccc(N2CCC(c3ccc(OC(F)(F)F)cc3)CC2)cc1,0.0098,0.59,> 100000,
Cc1nn2ccc(C(C)C)cc2c1C(=O)NCc1ccc(N2CCC(c3ccc(OC(F)(F)F)cc3)CC2)cc1,0.0472,1.82,,
Cc1ccn2nc(C)c(C(=O)NCc3ccc(N4CCCCC4)cc3)c2c1,0.0166,0.0276,> 100000,
CO[C@H]1/C=C/O[C@@]2(C)Oc3c(C)c(O)c4c(O)c(c(/C=N/N5CCN(C)CC5)c(O)c4c3C2=O)NC(=O)/C(C)=C\C=C\[C@H](C)[C@H](O)[C@@H](C)[C@@H](O)[C@@H](C)[C@H](OC(C)=O)[C@@H]1C [RIFAMPIN],0.0364,0.00364,,IC50 [4]: 4.1 nM; IC90 [4]: 6.9 nM; MIC [4]: 0.0065 µM
